The results in this text go back to ChEMBL document CHEMBL5331136, “Design, Synthesis, and Biological Evaluation of Novel Spiro Imidazobenzodiazepines to Identify Improved Inhaled Bronchodilators” (J Med Chem, 2023).

pIC50: −log10 of the molar value. In brackets after ≈: the same amount, converted by molar mass. Activity calls are given as the source filed them. No cut-off for these calls is given here. A value given as a limit tells only on which side of the number the result lay.

A short description of data set [1]: Metabolic stability in human liver S9 fraction assessed as parent compound remaining at 10 uM measured after 120 mins in presence of UDP-glucuronic acid by LC-MS/MS analysis. In kind it is ADME, subcellular. Conditions: read-out: Stability. A digest of the protocol:
(§1)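 Liver S9 (human or mouse), protein 0.5 mg/mL, compound 10 µM (from 1 mM DMSO stock), phosphate buffer pH 7.4, […], alamethicin 0.0225 mg/mL final. Preincubated 5 min at 37 °C, then S9 added. Aliquots at 0 and 120 min quenched in cold methanol with 5 µM 4,5-diphenylimidazole internal standard. Parent remaining from LC-MS/MS peak-area ratio. Two independent assays in triplicate (n = 6).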

Data set [2] can be described thus: Metabolic stability in mouse liver S9 fraction assessed as parent compound remaining at 10 uM measured after 120 mins in presence of NADPH by LC-MS/MS analysis. In kind it is ADME, subcellular. Conditions: read-out: Stability.
Data set [3] is described as follows: Inhibition of sensorimotor coordination in Swiss Webster mouse at 40 mg/kg, po measured after 10 to 30 mins by rotarod analysis. Conditions: in vivo, time 10-30 min. Type of data set: toxicity, organism-based. The method in brief:
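Female Swiss Webster mice, 10 weeks old, trained on rotarod at 15 rpm for 3 min. Single oral gavage, 100 µL, in 2.5% PEG400/97.5% 2% HPMC. Tested 3 min at 10, 30 and 60 min after dosing; fall time recorded at second fall. n = 12, two-way repeated-measures ANOVA with Bonferroni posttest.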

In data set [4] the test system is HEK293. As to the kind of experiment: Cytotoxicity against HEK293 cells assessed as lethal dose measured after 18 hrs by CellTiter-Glo assay. In kind it is functional. To be noted: Homo sapiens, read-out: LD50 (the source's name). A digest of the protocol:
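HEK293T cells grown in DMEM/high glucose with NEAA, HEPES, pen/strep, 10% heat-inactivated FBS. Plated 15,000 cells/well, then 4 h at 37 °C, 5% CO2. Compound added as 1:3 serial dilutions, top final concentration 300 µM. After 18 h, read luminescence by CellTiter-Glo. DMSO negative control, aminoketone positive control. Three independent experiments in quadruplicate, variable-slope nonlinear regression.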

In data set [5] the test system is Trachea. Briefly: Induction of smooth muscle relaxation in Hartley guinea pig trachea ring assessed as reduction in substance P induced smooth muscle constriction at 25 uM measured after 30 mins. Type of data set: functional, tissue-based. To be noted: Cavia porcellus.
Data set [6] is described as follows: Metabolic stability in human liver S9 fraction assessed as parent compound remaining at 10 uM measured after 120 mins in presence of NADPH by LC-MS/MS analysis. Type of data set: ADME, subcellular. Conditions: liver S9 fraction, read-out: Stability.
The subject of data set [7] is Mus musculus. Briefly: Induction of bronchodilation in A/J mouse assessed as reduction in sRaw values at 7.2 mg/kg administered as nebulized compound. In kind it is functional, organism-based. The method in brief: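 Female A/J mice, no allergen sensitization, trained 5 days in a double-chamber plethysmograph while conscious. Compound nebulized in PBS at 7.2 mg/kg, then five nebulized methacholine challenges (in water). Each nebulization under 1 min, 3 min recording, 1 min pause. sRaw calculated per interval. n = 12, two-way repeated-measures ANOVA against vehicle.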

The target in data set [8] is GABA-A receptor; anion channel (Rattus norvegicus) (UniProt O09028+P15431+P18506+P18508+P19969+P20236+P23574+P23576+P28471+P28473+P30191+P62813+P63079+P63138+Q91ZM7+Q9ES14). As to the kind of experiment: Displacement of [3H]flunitrazepam from GABAA receptor in rat brain extract at 10 uM relative to control. Type of data set: tissue-based.
Data set [9] can be described thus: Aqueous solubility of the compound at […] under shaking condition for 24 hrs by UV absorbance based analysis. Type of data set: physicochemical. To be noted: buffer, 24 h.
Data set [10] in a line: Metabolic stability in mouse liver S9 fraction assessed as parent compound remaining at 10 uM measured after 120 mins in presence of UDP-glucuronic acid by LC-MS/MS analysis. Type of data set: ADME, subcellular. Conditions: read-out: Stability. The method in brief:
as §1

For data set [11], the target named is GABA-A receptor; anion channel. Briefly: Displacement of [3H]flunitrazepam from GABAA receptor in rat brain extract. Type of data set: tissue-based.

Take `O=C(O)c1ncn2c1C1(CC1)N=C(c1ccccc1F)c1cc(Br)ccc1-2`: the remaining at 2 h, 10 µM in data set [1] is 69%; in data set [2], 120%; in [6], 104%; in data set [10] it was 90%. The Activity entry in data set [3] was “Non-Toxic”; in data set [8] it was 97%. Further, the CC50 in [4] was above 300 µM. Moreover, the result in data set [5] and in data set [7] was Active. In data set [9], this molecule displayed a solubility of 8.2 mM (≈ 3500 µg/mL). The pIC50 in [11] was 5.05.
